Experimental data: publication PMC10234138 (Journal of Enzyme Inhibition and Medicinal Chemistry, 2023)
Where “and” joins values, the source holds several entries; their conditions need not be identical. Equal values may be shown once.

Key:
[1] = tested on: MCF-7 (breast cancer cell line); assay: Antiproliferative assay, MCF-7; format: cell-based; settings: Homo sapiens, MCF7, read-out: Antiproliferative activity IC50 ± SEM, MCF-7
[2] = tested on: HT-29 (colon cancer cell line); assay: Antiproliferative assay, HT-29; format: cell-based; settings: Homo sapiens, HT-29, read-out: Antiproliferative activity IC50 ± SEM, HT-29
[3] = Cell viability assay; format: cell-based; settings: human, MCF-10A mammary gland epithelial cells
[4] = tested on: Panc-1 (pancreas cancer cell line); assay: Antiproliferative assay, Panc-1; format: cell-based; settings: Homo sapiens, PANC-1, read-out: Antiproliferative activity IC50 ± SEM, Panc-1
[5] = tested on: four cancer cell lines (A-549, MCF-7, Panc-1, HT-29); assay: Antiproliferative assay, average over four cancer cell lines; format: cell-based, human; settings: for GI50: Homo sapiens, read-out: Antiproliferative activity, Average (GI50)
[6] = tested on: A-549 (epithelial cancer cell line); assay: Antiproliferative assay, A-549; format: cell-based; settings: Homo sapiens, A549, read-out: Antiproliferative activity IC50 ± SEM, A-549
[7] = molecular target: EGFR^WT (Homo sapiens, UniProt P00533); assay: EGFR inhibitory assay; format: biochemical
[8] = tested on: Caspase-3; assay: Caspase-3 assay in Panc-1; format: cell-based, human; settings: Panc-1 cells; for Caspase-3 Fold change: vs control untreated cells
[9] = tested on: Bcl-2; assay: Bcl-2 assay in Panc-1; format: cell-based, human; settings: Panc-1 cells; for Bcl-2 Fold reduction: vs control untreated cells
[10] = tested on: Bax; assay: Bax assay in Panc-1; format: cell-based, human; settings: Panc-1 cells; for Bax Fold change: vs control untreated cells
Method in brief: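 Bax protein in treated Panc-1 cells, read as concentration in pg/mL. Fold induction is relative to untreated Panc-1 control cells. Staurosporine serves as reference compound.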

[11] = molecular target: EGFR^T790M (Homo sapiens, UniProt P00533, T790M); assay: biochemical
[12] = tested on: Caspase-8; assay: Caspase-8 assay in Panc-1; format: cell-based, human; settings: Panc-1 cells; for Caspase-8 Fold change: vs control untreated cells
[13] = antiproliferative, four cancer cell lines

Sequence of EGFR^WT (P00533 669-1210): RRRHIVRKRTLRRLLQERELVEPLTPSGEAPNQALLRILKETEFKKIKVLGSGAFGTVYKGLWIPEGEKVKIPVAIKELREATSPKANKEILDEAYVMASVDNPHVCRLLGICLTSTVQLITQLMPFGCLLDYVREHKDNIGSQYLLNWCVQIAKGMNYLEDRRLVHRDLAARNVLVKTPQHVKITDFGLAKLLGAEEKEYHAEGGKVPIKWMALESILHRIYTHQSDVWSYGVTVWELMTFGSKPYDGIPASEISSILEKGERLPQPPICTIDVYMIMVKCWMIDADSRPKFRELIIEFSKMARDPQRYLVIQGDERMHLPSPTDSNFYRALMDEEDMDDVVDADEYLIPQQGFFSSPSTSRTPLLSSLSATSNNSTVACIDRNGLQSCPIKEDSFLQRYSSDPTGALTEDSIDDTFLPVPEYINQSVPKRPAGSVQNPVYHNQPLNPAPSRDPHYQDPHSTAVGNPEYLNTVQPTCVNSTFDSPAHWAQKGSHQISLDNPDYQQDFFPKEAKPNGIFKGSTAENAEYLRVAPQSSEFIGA
Sequence of EGFR^T790M (P00533 25-1210 T790M): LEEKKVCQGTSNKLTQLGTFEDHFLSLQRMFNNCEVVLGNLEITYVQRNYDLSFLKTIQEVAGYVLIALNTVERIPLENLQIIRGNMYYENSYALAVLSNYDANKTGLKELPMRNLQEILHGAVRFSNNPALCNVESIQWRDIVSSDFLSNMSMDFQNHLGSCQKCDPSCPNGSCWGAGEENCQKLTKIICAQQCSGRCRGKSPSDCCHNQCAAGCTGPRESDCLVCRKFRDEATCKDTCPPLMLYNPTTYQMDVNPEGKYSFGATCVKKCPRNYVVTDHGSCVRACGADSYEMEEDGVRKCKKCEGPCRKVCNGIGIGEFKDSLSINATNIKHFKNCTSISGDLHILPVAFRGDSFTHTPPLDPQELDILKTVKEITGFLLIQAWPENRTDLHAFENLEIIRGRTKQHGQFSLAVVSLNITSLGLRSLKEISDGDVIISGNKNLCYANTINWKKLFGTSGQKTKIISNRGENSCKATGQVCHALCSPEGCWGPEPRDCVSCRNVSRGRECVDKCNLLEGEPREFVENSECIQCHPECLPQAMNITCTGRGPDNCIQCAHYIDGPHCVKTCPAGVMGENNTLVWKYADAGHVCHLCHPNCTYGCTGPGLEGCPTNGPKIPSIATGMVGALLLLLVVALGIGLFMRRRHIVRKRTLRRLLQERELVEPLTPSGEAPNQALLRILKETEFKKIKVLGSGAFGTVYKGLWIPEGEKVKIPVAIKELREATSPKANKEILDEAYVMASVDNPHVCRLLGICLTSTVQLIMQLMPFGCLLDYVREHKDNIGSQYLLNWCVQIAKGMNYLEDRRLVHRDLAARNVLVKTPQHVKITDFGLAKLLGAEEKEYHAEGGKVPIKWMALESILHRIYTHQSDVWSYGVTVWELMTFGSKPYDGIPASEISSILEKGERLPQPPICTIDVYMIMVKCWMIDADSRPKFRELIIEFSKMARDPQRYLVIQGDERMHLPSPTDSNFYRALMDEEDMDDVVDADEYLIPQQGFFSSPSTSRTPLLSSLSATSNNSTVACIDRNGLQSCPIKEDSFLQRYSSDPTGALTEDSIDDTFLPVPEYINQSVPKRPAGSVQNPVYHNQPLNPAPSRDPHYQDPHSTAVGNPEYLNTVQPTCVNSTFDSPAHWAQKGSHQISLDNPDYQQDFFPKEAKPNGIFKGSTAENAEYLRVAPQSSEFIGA

Row | SMILES | IC50 [1] [nM] | IC50 [2] [nM] | viability at 96 h, 50 µM [3] [%] | IC50 [4] [nM] | GI50 [5] [nM] | IC50 [6] [nM] | IC50 [7] [nM] | Caspase-3 Conc [8] [pg/mL] | Bcl-2 Conc [9] [ng/mL] | Bcl-2 Fold reduction [9] | Bax Conc [10] | Bax Fold change [10] | IC50 [11] [nM] | Caspase-8 Conc [12] [ng/mL] | Caspase-8 Fold change [12] | Caspase-3 Fold change [8] | fold more potent than compound 5b (GI50) [5, 13] [fold] | Caspase-3 Fold change ([8]; listed as 5 g) | Bax Conc ([10]; listed as 5 g) [pg/mL] | fold less potent than compound 5f (GI50) [5, 13] [fold]
1 | O=c1c2[nH]c3ccc(Cl)cc3c2ccn1CCc1ccccc1 [Compound 7a, 6-chloro-2-phenethyl-2,9-dihydro-1H-pyrido[3,4-b]indol-1-one] | 57 ± 5 | 55 ± 5 | 90 | 51 ± 5 | 54 | 53 ± 5 |  |  |  |  |  |  |  |  |  |  |  |  |  | 
2 | CO/C=C/c1c(C(=O)NCCc2ccc(N(C)C)cc2)[nH]c2ccc(Cl)cc12 [Compound 5d, (E)-5-chloro-N-(4-(dimethylamino)phenethyl)-3-(2-methoxyvinyl)-1H-indole-2-carboxamide] | 38 ± 3 | 38 ± 4 | 89 | 35 ± 3 | 36 | 34 ± 4 | 85 ± 5 |  |  |  |  |  |  |  |  |  |  |  |  | 
3 | CO/C=C/c1c(C(=O)NCCc2ccc(N3CCCC3C)cc2)[nH]c2ccc(Cl)cc12 (stereo not drawn) [Compound 5f, (E)-5-chloro-3-(2-methoxyvinyl)-N-(4-(2-methylpyrrolidin-1-yl)phenethyl)-1H-indole-2-carboxamide] | 30 ± 3 | 30 ± 3 | 87 | 27 ± 3 | 29 | 28 ± 3 | 68 ± 4 | 560.2 ± 5.0 | 0.80 | 6 | 305 pg/mL and 305.50 pg/mL | 37 | 9.5 ± 2 | 2.10 | 25 |  |  |  |  | 
4 | CN[C@@H]1C[C@H]2O[C@@](C)([C@@H]1OC)n1c3ccccc3c3c4c(c5c6ccccc6n2c5c31)C(=O)NC4 [Staurosporine, reference compound] |  |  |  |  |  |  |  | 503.2 ± 4.0 | 0.98 | 5 | 276 pg/mL and 276.20 pg/mL |  |  | 1.75 | 21 | 7.6 |  |  |  | 
5 | CO/C=C/c1c(C(=O)NC(CO)Cc2ccccc2)[nH]c2ccc(Cl)cc12 (stereo not drawn) [Compound 6a, (E)-5-chloro-N-(1-hydroxy-3-phenylpropan-2-yl)-3-(2-methoxyvinyl)-1H-indole-2-carboxamide] | 92 ± 9 | 89 ± 9 | 86 | 85 ± 9 | 89 | 89 ± 9 |  |  |  |  |  |  |  |  |  |  |  |  |  | 
6 | CO/C=C/c1c(C(=O)NC2c3ccccc3-c3ccccc32)[nH]c2ccc(Cl)cc12 [Compound 6b, (E)-5-chloro-N-(9H-fluoren-9-yl)-3-(2-methoxyvinyl)-1H-indole-2-carboxamide] | 105 ± 10 | 104 ± 10 | 87 | 97 ± 10 | 102 | 102 ± 10 |  |  |  |  |  |  |  |  |  |  |  |  |  | 
7 | CO/C=C/c1c(C(=O)NCc2nc3ccccc3[nH]2)[nH]c2ccc(Cl)cc12 [Compound 6f, (E)-N-((1H-benzo[d]imidazol-2-yl)methyl)-5-chloro-3–(2-methoxyvinyl)-1H-indole-2-carboxamide] | 42 ± 4 | 42 ± 4 | 89 | 38 ± 4 | 41 | 40 ± 4 | 93 ± 6 |  |  |  |  |  |  |  |  |  |  |  |  | 
8 | CO/C=C/c1c(C(=O)NCCc2cccc(N3CCCCC3)c2)[nH]c2ccc(Cl)cc12 [Compound 5c, (E)-5-chloro-3–(2-methoxyvinyl)-N-(3-(piperidin-1-yl)phenethyl)-1H-indole-2-carboxamide] | 49 ± 5 | 47 ± 5 | 87 | 45 ± 5 | 47 | 45 ± 5 | 102 ± 7 |  |  |  |  |  |  |  |  |  | 1.6 |  |  | 
9 | CO/C=C/c1c(C(=O)NCc2ccccc2)[nH]c2ccc(Cl)cc12 [Compound 6c, (E)-N-benzyl-5-chloro-3-(2-methoxyvinyl)-1H-indole-2-carboxamide] | 69 ± 6 | 64 ± 6 | 85 | 62 ± 6 | 66 | 67 ± 6 |  |  |  |  |  |  |  |  |  |  |  |  |  | 
10 | CO/C=C/c1c(C(=O)N2CCC(Cc3ccccc3)CC2)[nH]c2ccc(Cl)cc12 [Compound 6e, (E)-(4-benzylpiperidin-1-yl)(5-chloro-3–(2-methoxyvinyl)-1H-indol-2-yl) methanone] | 47 ± 5 | 45 ± 5 | 91 | 43 ± 4 | 45 | 45 ± 5 | 98 ± 7 |  |  |  |  |  |  |  |  |  |  |  |  | 
11 | CO/C=C/c1c(C(=O)NCCc2ccc(N3CCOCC3)cc2)[nH]c2ccc(Cl)cc12 [Compound 5g, (E)-5-chloro-3-(2-methoxyvinyl)-N-(4-morpholinophenethyl)-1H-indole-2-carboxamide] | 32 ± 3 | 32 ± 3 | 89 | 30 ± 3 | 31 | 30 ± 3 | 74 ± 5 | 542.5 ± 5.0 | 0.84 | 6 | 299.40 pg/mL | 36 | 11.9 ± 3 | 1.97 | 23 | 8.3 |  | approximately 8 | 299 | 
12 | C#Cc1cccc(Nc2ncnc3cc(OCCOC)c(OCCOC)cc23)c1 [Erlotinib, reference compound] | 40 ± 3 | 30 ± 3 |  | 30 ± 3 | 33 | 30 ± 3 |  |  |  |  |  |  |  |  |  |  |  |  |  | 
13 | CO/C=C/c1c(C(=O)NCCc2ccccc2)[nH]c2ccc(Cl)cc12 [Compound 5a, (E)-5-Chloro-3–(2-methoxyvinyl)-N-phenethyl-1H-indole-2-carboxamide] | 79 ± 8 | 75 ± 8 | 91 | 73 ± 7 | 76 | 75 ± 8 |  |  |  |  |  |  |  |  |  |  |  |  |  | 2.5
14 | CO/C=C/c1c(C(=O)NCCc2ccc(N3CCCCC3)cc2)[nH]c2ccc(Cl)cc12 [Compound 5b, (E)-5-chloro-3–(2-methoxyvinyl)-N-(4-(piperidin-1-yl)phenethyl)-1H-indole-2-carboxamide] | 79 ± 7 | 78 ± 7 | 89 | 75 ± 7 | 77 | 76 ± 7 |  |  |  |  |  |  |  |  |  |  |  |  |  | 
15 | O=c1c2[nH]c3ccc(Cl)cc3c2ccn1CCc1ccc(N2CCCCC2)cc1 [Compound 7b, 6-chloro-2–(4-(piperidin-1-yl)phenethyl)-2,9-dihydro-1H-pyrido[3,4-b]indol-1-one] | 59 ± 6 | 57 ± 6 | 89 | 55 ± 5 | 57 | 57 ± 6 |  |  |  |  |  |  |  |  |  |  |  |  |  | 
16 | CO/C=C/c1c(C(=O)NCCc2ccc(N3CCCC3)cc2)[nH]c2ccc(Cl)cc12 [Compound 5e, (E)-5-chloro-3-(2-methoxyvinyl)-N-(4-(pyrrolidin-1-yl)phenethyl)-1H-indole-2-carboxamide] | 73 ± 7 | 71 ± 7 | 90 | 67 ± 7 | 70 | 70 ± 7 |  |  |  |  |  |  |  |  |  |  |  |  |  | 
17 | CO/C=C/c1c(C(=O)N2CCN(c3ccccc3)CC2)[nH]c2ccc(Cl)cc12 [Compound 6d, (E)-(5-chloro-3–(2-methoxyvinyl)-1H-indol-2-yl)(4-phenylpiperazin-1-yl) methanone] | 87 ± 8 | 85 ± 8 | 89 | 81 ± 8 | 85 | 85 ± 8 |  |  |  |  |  |  |  |  |  |  |  |  |  | 
